# Data reported in publication PMC11375963 (RSC Advances, 2024).
# Tests used:
# Cytotoxicity = format: cell-based; details: mouse, BV2 microglial cells
# Method in brief: (§1)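 Mouse BV2 microglia in DMEM with 10% FBS and 1% penicillin–streptomycin, 37 °C, 5% CO2. Seeded at 2 × 10^4 cells/well for 24 h, then exposed to test compound (0, 5, 10, 20, 40, 80 μM) for 24 h. MTT at 500 μg mL−1 for 3 h, formazan dissolved in DMSO, A570. Mean ± SD (n = 3); one-way ANOVA with Dunnett versus vehicle.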
# BV2 microglial cells = assay: Cytotoxicity; format: cell-based; details: 24 hours, MTT, mean ± SD (n = 3)
# Method in brief: as §1
# [1] = system: LPS-induced RAW264.7 cells; details: cited from earlier work
# MCP-1 = MCP-1 release; format: cell-based; details: LPS-induced BV2 cells, pretreatment, concentration-dependent manner (Fig. 4 and 5)
# TNF-α = TNF-α release; format: cell-based; details: LPS-induced BV2 cells, pretreatment, concentration-dependent manner (Fig. 4 and 5)
# IL-6 = IL-6 release; format: cell-based; details: LPS-induced BV2 cells, pretreatment, concentration-dependent manner (Fig. 4 and 5)
# NF-κB (p65) = assay: Western blot of LPS-induced NF-κB; format: cell-based; details: pretreated 1 hour with the highest safety dose, LPS for 1 hour (Fig. 6)
# Method in brief: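 BV2 cells (2 × 10^6 per 6 cm dish) got the highest non-cytotoxic test-compound concentration for 1 h, then LPS for 1 h. Lysates were centrifuged (4 °C, 12 000 rpm, 10 min), Bradford-quantified, 40 μg run on 10% SDS–PAGE and semi-dry blotted to nitrocellulose. P-p65, p65 (1:1000) and β-actin (1:2000) were detected by HRP anti-rabbit and ECL, then densitometry; one-way ANOVA/Bonferroni versus LPS.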
Compound,"viability at 24 h, 5 µM (Cytotoxicity) [%]","viability at 24 h, 10 µM (Cytotoxicity) [%]","viability at 24 h, 20 µM (Cytotoxicity) [%]","viability at 24 h, 40 µM (Cytotoxicity) [%]","viability at 24 h, 80 µM (Cytotoxicity) [%]",Percentage viability (%) (BV2 microglial cells; 5 μM),Percentage viability (%) (BV2 microglial cells; 10 μM),Percentage viability (%) (BV2 microglial cells; 20 μM),Percentage viability (%) (BV2 microglial cells; 40 μM),Percentage viability (%) (BV2 microglial cells; 80 μM),Anti-inflammatory activity [1],Effect on release of MCP-1 (MCP-1),Effect on release of TNF-α (TNF-α),Effect on release of IL-6 (IL-6),Effect on LPS-induced NF-κB (p65) phosphorylation (P-p65-NF-κB/p65-NF-κB ratio) (NF-κB (p65))
"COc1cc(C(=O)O)ccc1O [Compound 11, vanillic acid]",102.9 ± 0.86,99.7 ± 1.55,98.77 ± 0.86,94.8 ± 2.82,86.4 ± 4.09,,,,,,,,,,
"COc1cc2c(ccc3cc(OC)c(O)c(OC)c32)cc1O [Compound 8, 3,7-dihydroxy-2,4,6-trimethoxyphenanthrene]",106.3 ± 0.36,100 ± 6.16,108.2 ± 0.53,113 ± 1.57,94.4 ± 21.2,,,,,,,,,,
"COc1cc(/C=C/C(=O)NCCc2ccc(O)cc2)ccc1O [Compound 17, N-trans-feruloyl tyramine]",107 ± 6.44,97.3 ± 7.01,101 ± 8.73,101 ± 5.33,84.9 ± 5.53,,,,,,,,,,
coelonin [Compound 6],,,,,,106.33 ± 4.65,108.08 ± 5.54,105.55 ± 7.76,76.69 ± 2.86,44.78 ± 13.23,anti-inflammatory activity,significantly reduced,significantly reduced,significantly reduced,
"O=C(O)c1ccc(O)cc1 [Compound 10, p-hydroxybenzoic acid]",101 ± 2.85,96.6 ± 1.58,104 ± 7.79,95.8 ± 4.1,85.1 ± 9.87,,,,,,,,,,
"O=Cc1ccc(O)cc1 [Compound 5, p-hydroxybenzaldehyde]",105 ± 1.81,104 ± 7.68,101 ± 7.37,101 ± 14.9,94.5 ± 21.6,,,,,,,,,,
"COc1ccc2c(c1O)CCc1cc(O)cc(OC)c1-2 [Compound 4, 9,10-dihydro-2,5-dimethoxy-1,7-phenanthrenediol]",102 ± 3.53,99.3 ± 5.77,101 ± 2.3,95.3 ± 3.88,49.1 ± 24.6,,,,,,,,,,
"COc1cc(O)c(Cc2ccc(O)cc2)c2c1-c1ccc(O)cc1CC2 [Compound 14, 1-(4-hydroxylbenzyl)-4-methoxy 9,10-dihydrophenanthrene 2,7-diol]",108 ± 3.2,97.9 ± 8.91,91.9 ± 1.47,65.9 ± 4.08,26.7 ± 14.7,,,,,,,significantly reduced,significantly reduced,significantly reduced,
"COc1cc(O)cc2c1-c1c(O)cccc1CC2 [Compound 7, hircinol]",105 ± 4.37,108 ± 3.16,112 ± 2.51,111 ± 1.88,104 ± 9.12,,,,,,,,,,
"O=C(O)c1ccc(CO)cc1 [Compound 15, 4-hydroxymethyl benzoic acid]",103 ± 1.97,105 ± 3.91,111 ± 2.26,108 ± 2.12,104 ± 3.05,,,,,,,,,,
"COC1=CC(=O)c2ccc3cc(OC)c(OC)c(OC)c3c2C1=O [Compound 3, 3,5,6,7-tetramethoxy-1,4-phenanthrenequinone]",99.9 ± 1.96,95.6 ± 7.44,94.9 ± 3.76,88.8 ± 6.76,55.1 ± 26.4,,,,,,,significantly reduced,significantly reduced,significantly reduced,significantly suppressed
"COc1cc2ccc3cccc(O)c3c2c(OC)c1O [Compound 9, bulbophyllanthrin]",102 ± 2.99,101 ± 4.09,105 ± 3.47,105 ± 5.59,112 ± 5.8,,,,,,,,,,
"COC1=CC(=O)c2c(ccc3cc(OC)c(OC)c(OC)c23)C1=O [Compound 1, 2,5,6,7-tetramethoxy-1,4-phenanthrenequinone]",101 ± 3.33,101.5 ± 0.67,105 ± 7.09,102 ± 8.6,73.7 ± 18.5,,,,,,,significantly reduced,significantly reduced,significantly reduced,
